Columns and labels:
Rotifers [1] = experiment: Viability of rotifers against doxorubicin toxicity at 10 uM; assay type: organism-based; conditions: Rotifera; read-out: Activity
Procedure, shortened: (§1)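 Whole rotifers of defined, uniform age from one stock culture; standardized viability assay. Animals exposed 24 h to oxidotoxin (hydrogen peroxide or doxorubicin) at 200 µM together with antioxidant at 10 µM. Vehicle-only controls run in parallel. Read-out is % viable organisms, mean ± SEM, N = 10; ANOVA with Bonferroni t-test vs vehicle.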

Mixed cortical cells [2] = experiment: Inhibition of doxorubicin-induced death of mixed cortical cells of E15 Sprague-Dawley rat embryo at 10 uM; assay type: functional; conditions: Mixed cortical cell
Procedure, shortened: (§2)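 Primary mixed cortical cultures from E15 Sprague-Dawley rat embryos, exposed 24 h to oxidotoxin (hydrogen peroxide, peroxynitrite or doxorubicin, 200 µM) plus antioxidant at 10 µM. Cell death measured by trypan blue absorbance at 590 nm. Reported as % inhibition of trypan blue absorbance versus vehicle, mean ± SEM, N = 10.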

Mixed cortical cells [3] = experiment: Inhibition of hydrogen peroxide-induced death of mixed cortical cells of E15 Sprague-Dawley rat embryo at 10 uM; assay type: functional; conditions: Mixed cortical cell; procedure, shortened: as §2
[4] = tested on: Radical scavenging activity; experiment: Hydroxyl radical scavenging activity by ABTS competition assay per 30 mins at 1 umol/mL; assay type: functional
Procedure, shortened: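 Fenton-initiated ABTS cation radical formation in distilled water adjusted to pH 5.0. Mix: ABTS 1 mM and FeSO4 0.5 mM (stock), test compound 1 mM in DMSO, 10% final DMSO in vehicle controls. Started by adding H2O2 10 mM (stock). Read at 420 nm every minute for 30 min. Output is quenched ABTS•+ in nmol/30 min, mean ± SEM, N = 10.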

Rotifers [5] = experiment: Viability of rotifers against hydrogen peroxide toxicity at 10 uM; assay type: organism-based; conditions: Rotifera; read-out: Activity; procedure, shortened: as §1
[6] = tested on: Radical scavenging activity; experiment: Radical reducing potency by ABTS cation radical reduction assay per 30 mins at […]; assay type: functional
Procedure, shortened: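 ABTS cation radical reduction assay (modified Re et al.). Assay ABTS•+ 105 µM, test compound 0.5 mM final. Started by adding the test agent. Read every minute at 420 nm for 30 min. DMSO vehicle controls at 2.5% final. Output is reduced ABTS•+ in nmol/30 min, mean ± SEM, N = 10.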

Mixed cortical cells [7] = experiment: Inhibition of peroxynitrite-induced death of mixed cortical cells of E15 Sprague-Dawley rat embryo at 10 uM; assay type: functional; conditions: Mixed cortical cell; procedure, shortened: as §2

Structure (SMILES) | survival at 10 µM (Rotifers [1]) [%] | inhibition at 10 µM (Mixed cortical cells [2]) [%] | inhibition at 10 µM (Mixed cortical cells [3]) [%] | Activity [4] [nM] | survival at 10 µM (Rotifers [5]) [%] | Activity [6] [nM] | inhibition at 10 µM (Mixed cortical cells [7]) [%]
O=C(O)CCc1c[nH]c2ccccc12 | 53.8 | 76.1 | 87.7 | 95.7 | 67.9 | 96.5 | 83.8
Cc1c(C)c2c(c(C)c1O)CCC(C)(C(=O)O)O2 (configuration not stated) [TROLOX] | 13.1 | 15.5 | 22.2 | 87.3 | 13 | 93.4 | 16.8
O=C(O)CCCCC1CCSS1 (stereo not drawn) [LIPOIC ACID, ALPHA] | 13.3 | 14.8 | 15.1 | – | 14.1 | 44.1 | 13.1
CC(C)(C)/[N+]([O-])=C/c1ccccc1 | 18.7 | 24.2 | 25 | 18.2 | 25.6 | 7.8 | 20.6
